How the values were obtained:
[1] = Evaluated for the inhibition constant Ki against hexokinase in yeast; design: species or system Saccharomyces cerevisiae
Summary of the method: (§1)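 Yeast HK or rat HK II (isoelectric focusing, dialysed with 0.5 mM DTT). PK/LDH-coupled assay in 0.05 M Tris-HCl pH 7.6 with 6.6 mM MgCl2, 10 mM glucose, 0.45 mM NADH, 0.55 mM PEP, 20 mM KCl. NADH loss followed at 340 nm, 22 °C. Variable MgATP at 0.6–4.0 × KM. Inhibitors given as equimolar Mg complexes.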

[2] = molecular target: T1, Hexokinase-3 (Rattus norvegicus) (UniProt P27926); experiment: Evaluated for the inhibition of Hexokinase type III catalyzed reactions at 0.3 mM concentration
T1 sequence (whole entry): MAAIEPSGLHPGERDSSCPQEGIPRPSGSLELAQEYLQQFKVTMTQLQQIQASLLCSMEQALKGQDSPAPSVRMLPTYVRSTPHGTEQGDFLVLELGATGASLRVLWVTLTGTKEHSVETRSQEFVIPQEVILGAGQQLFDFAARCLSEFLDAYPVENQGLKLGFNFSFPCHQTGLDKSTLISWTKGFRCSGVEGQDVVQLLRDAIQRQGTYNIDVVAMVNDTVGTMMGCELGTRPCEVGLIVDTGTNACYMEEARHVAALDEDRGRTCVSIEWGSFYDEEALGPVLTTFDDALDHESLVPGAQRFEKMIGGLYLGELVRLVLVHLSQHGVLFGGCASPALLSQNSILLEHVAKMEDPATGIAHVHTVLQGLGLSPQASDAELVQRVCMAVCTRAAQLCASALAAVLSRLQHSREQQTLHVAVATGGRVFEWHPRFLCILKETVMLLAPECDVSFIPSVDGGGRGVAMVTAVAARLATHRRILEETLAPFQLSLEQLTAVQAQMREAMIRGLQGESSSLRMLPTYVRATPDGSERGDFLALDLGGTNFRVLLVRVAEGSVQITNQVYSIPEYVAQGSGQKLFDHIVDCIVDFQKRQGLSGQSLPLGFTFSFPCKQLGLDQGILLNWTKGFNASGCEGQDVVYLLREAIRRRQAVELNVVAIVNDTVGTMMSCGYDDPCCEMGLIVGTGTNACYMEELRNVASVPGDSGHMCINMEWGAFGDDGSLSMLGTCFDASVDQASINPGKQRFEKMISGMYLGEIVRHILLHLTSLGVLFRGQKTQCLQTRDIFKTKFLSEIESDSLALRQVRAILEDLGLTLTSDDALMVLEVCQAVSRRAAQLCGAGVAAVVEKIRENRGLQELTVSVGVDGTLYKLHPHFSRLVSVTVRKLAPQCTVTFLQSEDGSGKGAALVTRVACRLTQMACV
Summary of the method: (§2)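 Rat HK I, II or III from isoelectric focusing, dialysed with 0.5 mM DTT. PK/LDH-coupled assay in 0.05 M Tris-HCl pH 7.6 with 6.6 mM MgCl2, 10 mM α-D-glucose, 0.45 mM NADH, 0.55 mM PEP and 20 mM KCl. Reactions started with enzyme; rates read from 340 nm absorbance change at 22 °C.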

[3] = molecular target: T2, Hexokinase-1 (Rattus norvegicus) (UniProt P05708); experiment: Evaluated for the inhibition of Hexokinase, type I -catalyzed reactions at 0.3 mM concentration; summary of the method: as §2
T2 sequence (whole entry): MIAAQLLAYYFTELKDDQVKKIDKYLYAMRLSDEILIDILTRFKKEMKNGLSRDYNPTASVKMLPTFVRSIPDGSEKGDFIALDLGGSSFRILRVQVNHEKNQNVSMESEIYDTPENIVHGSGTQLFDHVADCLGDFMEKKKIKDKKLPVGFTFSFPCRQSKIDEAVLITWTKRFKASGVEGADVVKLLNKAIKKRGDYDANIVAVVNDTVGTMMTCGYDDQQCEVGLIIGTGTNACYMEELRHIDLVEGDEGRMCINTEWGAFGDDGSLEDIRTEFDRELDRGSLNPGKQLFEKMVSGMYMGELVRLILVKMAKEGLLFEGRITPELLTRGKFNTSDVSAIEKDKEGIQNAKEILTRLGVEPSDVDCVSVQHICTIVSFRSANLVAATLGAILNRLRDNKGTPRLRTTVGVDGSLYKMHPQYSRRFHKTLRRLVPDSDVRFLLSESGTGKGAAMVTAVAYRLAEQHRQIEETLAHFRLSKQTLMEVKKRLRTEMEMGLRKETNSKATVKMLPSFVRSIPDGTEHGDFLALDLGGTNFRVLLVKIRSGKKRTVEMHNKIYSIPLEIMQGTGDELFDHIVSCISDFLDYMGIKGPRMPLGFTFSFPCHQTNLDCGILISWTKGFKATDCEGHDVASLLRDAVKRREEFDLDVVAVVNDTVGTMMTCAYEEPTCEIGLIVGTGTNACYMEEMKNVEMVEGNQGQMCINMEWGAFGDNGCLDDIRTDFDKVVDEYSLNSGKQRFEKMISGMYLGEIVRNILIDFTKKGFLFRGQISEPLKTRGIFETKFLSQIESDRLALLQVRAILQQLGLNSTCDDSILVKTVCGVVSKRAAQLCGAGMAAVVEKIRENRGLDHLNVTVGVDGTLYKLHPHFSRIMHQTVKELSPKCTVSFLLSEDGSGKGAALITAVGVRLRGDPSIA

[4] = molecular target: T1, Hexokinase-3 (Rattus norvegicus); experiment: Evaluated for the inhibition of Hexokinase type III catalyzed reactions at 0.6 mM concentration; summary of the method: as §2
[5] = molecular target: T2, Hexokinase-1 (Rattus norvegicus); experiment: Evaluated for the inhibition of Hexokinase, type I -catalyzed reactions at 0.6 mM concentration; summary of the method: as §2
[6] = molecular target: T3, Hexokinase-2 (Rattus norvegicus) (UniProt P27881); experiment: Evaluated for the inhibition of Hexokinase, type II catalyzed reactions at 0.3 mM concentration; summary of the method: as §2
T3 sequence (whole entry): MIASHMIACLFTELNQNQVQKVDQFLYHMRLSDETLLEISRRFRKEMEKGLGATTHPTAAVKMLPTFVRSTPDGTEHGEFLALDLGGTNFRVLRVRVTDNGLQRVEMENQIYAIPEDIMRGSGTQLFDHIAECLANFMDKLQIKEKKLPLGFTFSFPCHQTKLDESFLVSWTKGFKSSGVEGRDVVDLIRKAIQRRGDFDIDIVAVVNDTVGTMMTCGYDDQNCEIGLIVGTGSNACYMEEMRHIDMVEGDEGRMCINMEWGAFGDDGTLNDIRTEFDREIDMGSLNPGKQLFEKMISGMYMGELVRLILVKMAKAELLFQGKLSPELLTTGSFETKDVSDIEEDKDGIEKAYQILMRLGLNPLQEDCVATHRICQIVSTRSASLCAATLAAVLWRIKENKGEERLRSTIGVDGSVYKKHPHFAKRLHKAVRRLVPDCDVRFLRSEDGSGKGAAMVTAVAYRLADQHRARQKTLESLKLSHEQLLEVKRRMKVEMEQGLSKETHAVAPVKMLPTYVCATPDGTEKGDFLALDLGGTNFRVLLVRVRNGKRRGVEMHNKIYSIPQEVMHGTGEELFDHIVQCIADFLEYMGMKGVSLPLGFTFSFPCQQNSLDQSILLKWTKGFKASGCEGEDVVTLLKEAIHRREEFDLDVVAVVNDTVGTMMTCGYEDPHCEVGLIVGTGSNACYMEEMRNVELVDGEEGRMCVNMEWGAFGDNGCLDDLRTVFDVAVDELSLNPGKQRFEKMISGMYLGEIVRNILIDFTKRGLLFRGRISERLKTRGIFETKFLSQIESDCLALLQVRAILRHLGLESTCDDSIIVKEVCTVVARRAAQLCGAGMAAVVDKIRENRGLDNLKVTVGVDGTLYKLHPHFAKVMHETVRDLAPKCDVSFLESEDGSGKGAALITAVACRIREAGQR

[7] = molecular target: T3, Hexokinase-2 (Rattus norvegicus); experiment: Evaluated for the inhibition of Hexokinase, type II catalyzed reactions at 0.6 mM concentration; summary of the method: as §2
Hexokinase-2 = molecular target: T4, Hexokinase-2 (Rattus norvegicus, UniProt P27881); experiment: Evaluated for the inhibition constant Ki against Hexokinase, type II; summary of the method: as §1
T4 sequence (P27881 whole entry): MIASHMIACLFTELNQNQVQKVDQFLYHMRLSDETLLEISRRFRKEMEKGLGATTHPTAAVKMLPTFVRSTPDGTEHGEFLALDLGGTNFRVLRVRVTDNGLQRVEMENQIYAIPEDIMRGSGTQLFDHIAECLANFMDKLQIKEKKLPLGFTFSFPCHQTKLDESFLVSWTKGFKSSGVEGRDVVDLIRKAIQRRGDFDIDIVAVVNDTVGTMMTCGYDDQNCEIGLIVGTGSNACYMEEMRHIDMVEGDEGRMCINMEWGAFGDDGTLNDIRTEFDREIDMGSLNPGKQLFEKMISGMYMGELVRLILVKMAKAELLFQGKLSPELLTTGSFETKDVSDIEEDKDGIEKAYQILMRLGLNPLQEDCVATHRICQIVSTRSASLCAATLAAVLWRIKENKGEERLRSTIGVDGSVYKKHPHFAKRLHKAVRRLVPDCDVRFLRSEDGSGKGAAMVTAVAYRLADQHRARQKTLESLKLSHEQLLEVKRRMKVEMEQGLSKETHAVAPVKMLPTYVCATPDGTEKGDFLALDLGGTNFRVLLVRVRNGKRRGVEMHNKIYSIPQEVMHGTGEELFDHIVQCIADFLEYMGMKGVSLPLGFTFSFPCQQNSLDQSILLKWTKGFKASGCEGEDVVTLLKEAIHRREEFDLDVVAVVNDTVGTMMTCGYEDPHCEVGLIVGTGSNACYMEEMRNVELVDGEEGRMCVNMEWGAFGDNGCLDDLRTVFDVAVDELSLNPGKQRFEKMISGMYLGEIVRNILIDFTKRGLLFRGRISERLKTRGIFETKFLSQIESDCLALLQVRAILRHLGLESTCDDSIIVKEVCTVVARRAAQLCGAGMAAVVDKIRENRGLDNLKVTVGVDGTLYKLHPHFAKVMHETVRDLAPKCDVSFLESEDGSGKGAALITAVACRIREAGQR

[8] = molecular target: T2, Hexokinase-1 (Rattus norvegicus); experiment: Evaluated for the inhibition of Hexokinase, type I -catalyzed reactionsI at 0.6 mM concentration; summary of the method: as §2
[9] = molecular target: T3, Hexokinase-2 (Rattus norvegicus); experiment: Evaluated for the inhibition of Hexokinase, type II catalyzed reactionsI at 0.3 mM concentration; summary of the method: as §2
[10] = substrate: Cc1cn([C@H]2C[C@H](O)[C@@H](CO)O2)c(=O)[nH]c1=O
[11] = substrate: Nc1ncnc2c1ncn2[C@@H]1O[C@H](COP(=O)(O)OP(=O)(O)OP(=O)(O)O)[C@@H](O)[C@H]1O
[12] = substrate: Cc1cn([C@H]2C[C@H](O)[C@@H](CO)O2)c(=O)[nH]c1=O; remark: listed apart in the source
[13] = substrate: Nc1ncnc2c1ncn2[C@@H]1O[C@H](COP(=O)(O)OP(=O)(O)OP(=O)(O)O)[C@@H](O)[C@H]1O; remark: listed apart in the source
[14] = substrate: Nc1ncnc2c1ncn2[C@@H]1O[C@H](COP(=O)(O)OP(=O)(O)OP(=O)(O)O)[C@@H](O)[C@H]1O; remark: listed apart in the source

Nc1ncnc2c1ncn2C1O[C@H](COP(=O)(O)OP(=O)(O)OP(=O)(O)OP(=O)(O)OC[C@@H]2O[C@@H](O)[C@@H](O)[C@H](O)[C@H]2O)[C@@H](O)[C@H]1O (stereo partly specified)
Ki [1]: 3500 µM
inhibition [2]: 6.5%
inhibition [3]: 4.7%
inhibition [4]: 8.7%
inhibition [5]: 8%
inhibition [6]: 28%
inhibition [7]: 30%

Nc1ncnc2c1ncn2C1O[C@H](COP(=O)(O)OP(=O)(O)OP(=O)(O)OC[C@@H]2O[C@@H](O)[C@@H](O)[C@H](O)[C@H]2O)[C@@H](O)[C@H]1O (stereo partly specified)
Ki (Hexokinase-2): 2200 µM
Ki [1]: 1400 µM
inhibition [2]: 3.1%
inhibition [3]: 9.3%
inhibition [8]: 5.6%
inhibition [4]: 6.2%
inhibition [9]: 4.4%
inhibition [7]: 10.1%

Nc1ncnc2c1ncn2[C@@H]1O[C@H](COP(=O)(O)OP(=O)(O)OP(=O)(O)O)[C@@H](O)[C@H]1O
Km (Saccharomyces cerevisiae): 210 µM

B1: Thymidine kinase, cytosolic (Rattus norvegicus), P27158 (protein)
chain: MSYINLPTVLPISPSKTRGQIQVILGPMFSGKSTELMRRVRRFQIAQYKCLVIKYAKDTRYSNSFSTHDRNTMDALPACMLKDVAQEALGVAVIGIDEGQFFPDIVDFCETMANTGKTVIV
Km [10]: 1.6 µM
Km [11]: 180 µM
Km [12]: 8 µM
Km [13]: 190 µM

B2: Hexokinase-2 (Rattus norvegicus), P27881 (protein)
chain: MIASHMIACLFTELNQNQVQKVDQFLYHMRLSDETLLEISRRFRKEMEKGLGATTHPTAAVKMLPTFVRSTPDGTEHGEFLALDLGGTNFRVLRVRVTDNGLQRVEMENQIYAIPEDIMRGSGTQLFDHIAECLANFMDKLQIKEKKLPLGFTFSFPCHQTKLDESFLVSWTKGFKSSGVEGRDVVDLIRKAIQRRGDFDIDIVAVVNDTVGTMMTCGYDDQNCEIGLIVGTGSNACYMEEMRHIDMVEGDEGRMCINMEWGAFGDDGTLNDIRTEFDREIDMGSLNPGKQLFEKMISGMYMGELVRLILVKMAKAELLFQGKLSPELLTTGSFETKDVSDIEEDKDGIEKAYQILMRLGLNPLQEDCVATHRICQIVSTRSASLCAATLAAVLWRIKENKGEERLRSTIGVDGSVYKKHPHFAKRLHKAVRRLVPDCDVRFLRSEDGSGKGAAMVTAVAYRLADQHRARQKTLESLKLSHEQLLEVKRRMKVEMEQGLSKETHAVAPVKMLPTYVCATPDGTEKGDFLALDLGGTNFRVLLVRVRNGKRRGVEMHNKIYSIPQEVMHGTGEELFDHIVQCIADFLEYMGMKGVSLPLGFTFSFPCQQNSLDQSILLKWTKGFKASGCEGEDVVTLLKEAIHRREEFDLDVVAVVNDTVGTMMTCGYEDPHCEVGLIVGTGSNACYMEEMRNVELVDGEEGRMCVNMEWGAFGDNGCLDDLRTVFDVAVDELSLNPGKQRFEKMISGMYLGEIVRNILIDFTKRGLLFRGRISERLKTRGIFETKFLSQIESDCLALLQVRAILRHLGLESTCDDSIIVKEVCTVVARRAAQLCGAGMAAVVDKIRENRGLDNLKVTVGVDGTLYKLHPHFAKVMHETVRDLAPKCDVSFLESEDGSGKGAALITAVACRIREAGQR
Km [14]: 710 µM

Reference: ChEMBL document CHEMBL1122168, “Species- or isozyme-specific enzyme inhibitors. 6. Synthesis and evaluation of two-substrate condensation products as inhibitors of hexokinases and thymidine kinases” (J Med Chem, 1982)
